TMEM16A act = activates or potentiates the mouse TMEM16A chloride channel; AID 623877; B-score at 10 µM; Q8BHY3; hit rate 0.3% among 340,000; HEK293 TMEM16A/YFP-H148Q/I152L, iodide quench fluorescence; stronger effect = lower value;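 active means fluorescence-ratio B-score plate-corrected deviation score at least 3 library SD below zero, with starting fluorescence score within 5 deviations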;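 further: channel opened by trigger with iodide after compound preincubation; score built on the fluorescence ratio of max minus min over baseline; more negative score means more quench and so TMEM16A activation or potentiation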
ANO1 block = mouse TMEM16A channel inhibition, primary screen; normalized B-score (activity score, 25-100; higher = stronger inhibition) at 10 µM; HEK293 TMEM16A/YFP iodide influx fluorescence, ionomycin; AID 588511; Q8BHY3; hit rate 1.2% among 310,000;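 active means ratio plate-corrected score three or more library SD toward inhibition, starting fluorescence score within five deviations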;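 further: score derived from kinetic fluorescence span divided by baseline fluorescence per well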
SR-BI DiI inh = mouse SR-BI HDL lipid transfer inhibition | Q61009 | ldlA[mSR-BI] CHO cells, DiI-HDL uptake fluorescence, 3 h | inhibition, % at 12.5 µM | hit rate 0.96% among 320,000 | AID 488896;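 active means mean replicate inhibition of at least 70% and a set share of replicates each scoring 70 or more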
Kir21 block = inhibitors of mouse Kir2.1 inward-rectifier potassium channel; P35561; HEK293-Kir2.1, FluxOR thallium flux fluorescence; stronger effect = lower value; B-score at 10 µM; hit rate 0.85% among 310,000;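 active means fluorescence ratio B-score at or below minus 3 SD of library scores, with starting-brightness B-score within 2 SD, cut at about -4.2 in these data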;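 further: channel flux triggered by added potassium and thallium sulfate stimulus; B-score of peak minus minimum fluorescence over baseline after thallium stimulus; more negative B-score means stronger Kir2.1 block with less thallium influx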
SR-BI DiI-HDL act = SR-BI HDL lipid transfer activation; activation, % at 12.5 µM; hit rate 0.096% among 320,000; CHO ldlA[mSR-BI] cells, DiI-HDL uptake fluorescence, 3 h; 100 = double the neutral-control signal; AID 504775;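 active means mean replicate activation of at least 60% and every replicate at or above 60%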
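Test system: SR-BI-overexpressing, LDLR-lacking CHO cells; Also added: labelled HDL, 10 µg/mL; Measured by: bottom-read cell fluorescence after medium removal, ex 550/em 595 nm; Timing: 3 h uptake period with compound, 37 °C; Buffer or medium: F12, 0.5% BSA, 25 mM HEPES; Doses: single compound concentration, delivered by pin transfer.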
DNA FID counter = counter-screen for HCV NS3 helicase inhibitors: DNA intercalator displacement; DNA fluorescent intercalator displacement, fluorescence; inhibition, % at 7.9 µM; hit rate 0.17% among 290,000; AID 1845; in the data active means inhibition above about 37%;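 further: higher means more ethidium bromide displaced from hairpin DNA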
TMEM16A reconf = reconfirmed blocker of mouse TMEM16A calcium-activated chloride channel | AID 652189 | HEK293 TMEM16A/YFP-H148Q, iodide quench fluorescence; ionomycin added to raise cell calcium | hit rate 39% among 2,300 | shares compounds with ANO1 block | inhibition, % at 10 µM;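 active means mean duplicate percent inhibition, scaled so buffer wells are 0 and the reference blocker 100, over three buffer SD above buffer mean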
HEK293 Ca mobil = counter-screen for TMEM16A inhibitors: effect on calcium mobilization; shares compounds with ANO1 block; TMEM16A/YFP HEK293, Fluo4 calcium mobilization; calcium response (% of ionomycin), % at 10 µM; hit rate 2% among 2,300;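 active means duplicate-averaged calcium signal over 20% of the ionomycin maximum, relative to buffer baseline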;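 further: each well's signal is peak minus trough fluorescence divided by its pre-addition baseline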
Parental YFP cnt = parental YFP-HEK293 iodide quench counter-screen activity; shares compounds with ANO1 block; ionomycin; YFP ratio F(max-min)/F0 at 10 µM; 2,300 tested, under 10 active;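 active means yellow fluorescent protein signal ratio exceeding the buffer control mean by over 5 SD of those controls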;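 further: ratio is mean of duplicate wells from kinetic YFP trace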
ClC-1 rat inh = rat ClC-1 inhibition, TMEM16A specificity screen. AID 652236. shares compounds with ANO1 block. CHO ClC-1-YFP, iodide influx fluorescence quench; iodide control reads 0, buffer control 100. ratio percent, % at 10 µM. 2,300 tested, under 10 active;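 active means duplicate-mean ratio percent above the mean of iodide-only control wells, which defines zero, plus 5 of their SD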;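 further: higher percent means stronger block of ClC-1 iodide influx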
Target sequence (P35524 whole entry, looked up): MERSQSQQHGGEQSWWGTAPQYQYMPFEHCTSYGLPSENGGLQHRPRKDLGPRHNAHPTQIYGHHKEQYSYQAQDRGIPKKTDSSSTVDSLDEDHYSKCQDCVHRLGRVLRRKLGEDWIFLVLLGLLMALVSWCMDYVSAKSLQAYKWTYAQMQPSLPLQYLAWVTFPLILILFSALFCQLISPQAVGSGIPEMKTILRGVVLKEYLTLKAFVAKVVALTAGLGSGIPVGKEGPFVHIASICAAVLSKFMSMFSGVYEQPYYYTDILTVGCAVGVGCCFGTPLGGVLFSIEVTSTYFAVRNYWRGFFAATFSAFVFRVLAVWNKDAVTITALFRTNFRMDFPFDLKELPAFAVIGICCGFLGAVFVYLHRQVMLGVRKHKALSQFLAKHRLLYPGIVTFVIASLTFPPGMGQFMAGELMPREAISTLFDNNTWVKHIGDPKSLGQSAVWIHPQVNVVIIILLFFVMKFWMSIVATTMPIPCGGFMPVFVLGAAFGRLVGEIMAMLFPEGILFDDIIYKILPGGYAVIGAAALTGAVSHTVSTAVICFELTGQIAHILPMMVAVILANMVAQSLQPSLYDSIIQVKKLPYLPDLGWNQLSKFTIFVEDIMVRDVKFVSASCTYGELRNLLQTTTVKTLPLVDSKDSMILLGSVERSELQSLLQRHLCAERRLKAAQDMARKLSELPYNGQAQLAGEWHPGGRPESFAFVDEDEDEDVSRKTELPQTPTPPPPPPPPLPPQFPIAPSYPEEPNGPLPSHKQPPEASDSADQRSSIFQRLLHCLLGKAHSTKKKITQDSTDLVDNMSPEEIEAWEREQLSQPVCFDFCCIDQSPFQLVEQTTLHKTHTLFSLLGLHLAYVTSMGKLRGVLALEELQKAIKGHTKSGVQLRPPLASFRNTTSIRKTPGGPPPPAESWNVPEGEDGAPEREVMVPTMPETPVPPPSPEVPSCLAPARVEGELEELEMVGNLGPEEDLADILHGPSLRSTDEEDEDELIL
Of the large screens only hits and unclear results are named; the others gave an inactive call (follow-up assays come after a bar, where shown). In the library only some 3% were active in any assay of this set; here they are far more common.

O=S(=O)(Nc1nc2ccccc2nc1Nc1ccc(N2CCOCC2)cc1)c1cc(Cl)ccc1Cl	ANO1 block 100, SR-BI DiI inh 72.8 | TMEM16A reconf 41.5% | HEK293 Ca mobil 26.5% | Parental YFP cnt inactive | ClC-1 rat inh inactive
CCOc1ccc(N2C(=O)CC(NCC#N)C2=O)cc1 (stereo unspecified)	ANO1 block 25 | TMEM16A reconf inactive | HEK293 Ca mobil inactive | Parental YFP cnt inactive | ClC-1 rat inh inactive
COc1ccc(-c2c(C#Cc3ccsc3)c3cc(-c4ccc5cc[nH]c5c4)ccc3n2C)cc1	none (no result: ANO1 block, Kir21 block, DNA FID counter)
CCCOC(=O)c1ccc(NC(=O)CSC2=Nc3ccccc3C3CC=NN23)cc1 (stereo unspecified)	ANO1 block 100 | TMEM16A reconf inactive | HEK293 Ca mobil inactive | Parental YFP cnt inactive | ClC-1 rat inh inactive
CCOC(=O)CC1CCCCN1C(=O)c1cc(COc2cccc3cnccc23)on1 (stereo unspecified)	ANO1 block 25 | TMEM16A reconf 46.5% | HEK293 Ca mobil inactive | Parental YFP cnt inactive | ClC-1 rat inh inactive
c1ccc2[nH]c(Cn3nnc4ccccc43)nc2c1	none (no result: DNA FID counter)
Cc1cc(C)n2nc(SCc3ncc(-c4ccccc4)o3)nc2n1	ANO1 block 100 (no result: DNA FID counter) | TMEM16A reconf inactive | HEK293 Ca mobil inactive | Parental YFP cnt inactive | ClC-1 rat inh inactive
O=C(/C=C/c1ccc([N+](=O)[O-])cc1)c1ccco1	none
CN1CCN(c2nnc(-c3ccccc3)c(-c3ccccc3)n2)CC1	none (no result: SR-BI DiI inh, SR-BI DiI-HDL act)
O=c1cc(CN2CCN(c3ccccc3O)CC2)nc2sccn12	none
COc1ccc(C2/C=C\CN(S(=O)(=O)c3cccc4cccnc34)CC(=O)N2Cc2ccc(F)cc2)cc1 (stereo unspecified)	none (no result: DNA FID counter)
CCCCOC(=O)C1Cc2ccccc2C(=O)O1 (stereo unspecified)	ANO1 block 100 | TMEM16A reconf inactive | HEK293 Ca mobil inactive | Parental YFP cnt inactive | ClC-1 rat inh inactive
COc1cc([N+](=O)[O-])ccc1NC(=O)COC(=O)CCS(=O)(=O)c1ccc(C)cc1	none (no result: DNA FID counter)
COc1ccccc1Cn1c(/C=C/c2ccccc2)nc2ccccc21	none
CCc1ccc(/C(C)=N/NC(=O)c2ccc(-n3cnnn3)cc2)cc1	none (no result: ANO1 block, Kir21 block, DNA FID counter)
COc1cc(/C=C2\SC(=Nc3ccccc3)N(Cc3ccco3)C2=O)ccc1OC(C)C(=O)O (stereo unspecified)	none
O=C(c1cc2ccccc2o1)N1CCCCCC1	none
Cc1ccc(S(=O)(=O)CC(=O)Nc2ncc([N+](=O)[O-])s2)cc1	ANO1 block 25 (no result: SR-BI DiI inh, SR-BI DiI-HDL act) | TMEM16A reconf 38% | HEK293 Ca mobil inactive | Parental YFP cnt inactive | ClC-1 rat inh inactive
CC(=O)NCCc1nc2cc(NC(=O)c3cccc([N+](=O)[O-])c3)ccc2n1C	none
Cc1cc(C)c(S(=O)(=O)/N=C2\C=C(Nc3ccc(C(=O)O)cc3)C(=O)c3ccccc32)c(C)c1	ANO1 block 25 | TMEM16A reconf 26.0% | HEK293 Ca mobil inactive | Parental YFP cnt inactive | ClC-1 rat inh inactive
O=C(CCSc1nnc(-c2ccccc2)o1)N1CCOCC1	none
CCc1nnc2sc(-c3ccc(NC(=O)CSc4ccc(Cl)cc4)cc3)nn12	SR-BI DiI inh 77.1 (no result: SR-BI DiI-HDL act) | TMEM16A reconf inactive | HEK293 Ca mobil inactive | Parental YFP cnt inactive | ClC-1 rat inh inactive
COc1cccc([C@@H]2CC=C(C(=O)O)[C@H](c3cccc(Cl)c3)N2S(=O)(=O)c2ccc(C)cc2)c1	none (no result: Kir21 block, DNA FID counter)

Compound activity deposited in PubChem by several laboratories.
